Results from ChEMBL document CHEMBL4513216, “Probing the Open Global Health Chemical Diversity Library for Multistage-Active Starting Points for Next-Generation Antimalarials” (ACS Infect Dis, 2020).

test: Toxicity liver stage against HepG2, at 10uM; assay type: cell-based; set-up: test concentration 10 uM, cell line HepG2-A16-CD81EGFP; details: human, HepG2-A16-CD81EGFP cells; read-out: INHIBITION
Outline: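 Uninfected HepG2-A16-CD81EGFP cells, 3 × 10^3 per well, 1536-well, plated on prespotted compound at 10 μM final, parasite-free screening media added to match infected plates; puromycin 10 μM positive, DMSO 0.5% negative; run in parallel with 48 h PbLuc assay at 37 °C, 5% CO2; viability by CellTiter-Glo luminescence, normalized to controls.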

SMILES	cytotoxicity at 10 µM [%]
CC(NCc1cccc(C#N)c1)c1ccccn1 (stereo unspecified)	-9.61
COc1ccc(C(N)c2cccc(S(C)(=O)=O)c2)cc1 (stereo unspecified)	4.69
CN(CCN1CCCCCC1)C(=O)c1cc(CN2CCCC(O)C2)on1 (stereo unspecified)	-0.641
COCc1noc(-c2ccc(N(C)Cc3nccs3)nc2)n1	-1.57
COCCN1C(=O)CC[C@@H]2[C@H]1CCN2Cc1ccc(C)s1	-70.4
Cc1cnn(CC(=O)NCC2CCN(c3cc(Cl)ccc3C)C2)c1 (stereo unspecified)	-3.92
O=C(CCc1cccs1)Nc1ccnn1C1CCS(=O)(=O)C1 (stereo unspecified)	-19.8
CCN(C(=O)NCc1ccc(C)cc1OC)C(C)c1cccnc1 (stereo unspecified)	6.32
Cc1c(Cl)c(C(=O)NCc2ccc(F)cc2)nn1C	-2.26
COCCO[C@H]1CCN(C(=O)c2ccsc2)[C@H]1Cc1ccncc1	-75.4
CC(C)c1nnc(NCc2cc3n(n2)CCN(C2CCCCC2)C3)s1	-4.63
COc1ccc(OCC(=O)NC(C)c2ccc(F)cc2)c(C(=O)O)c1 (stereo unspecified)	2.89
Cc1ccnc(OC[C@@]23CCO[C@@H]2CCN(S(C)(=O)=O)C3)n1	9.34
CCNc1ncc(C(=O)N2CCOC(CCCc3ccccc3)C2)cn1 (stereo unspecified)	79.2
COCCc1noc(CN(C)c2nc(C)nc(C)c2C)n1	4.24
CCC(OC)C(=O)NCC1CCN(c2cnn(C)c(=O)c2)CC1 (stereo unspecified)	7.35
Cc1noc(C2CCN(C(=O)CCNS(C)(=O)=O)CC2)n1	-21
CN1N=C(C(=O)N2CCCC(n3ccnc3)C2)CCC1=O (stereo unspecified)	-13.2
O=C(c1ccc(=O)[nH]n1)N(CCO)Cc1cc(Br)ccc1F	7.56
CC(C)COC[C@@H]1CC[C@H]2[C@H](CCN2C(=O)c2ccncc2F)O1	-0.58
O=C(c1cccc(-n2cccn2)c1)N1CCOC(CCO)C1 (stereo unspecified)	0.0642
CCN(CC1CCOC1)C(=O)c1ccc(N(C)C)cc1F (stereo unspecified)	3.54
Cc1nc(=O)c(CC(=O)N2C[C@@H]3CC[C@H]2CN(C(=O)N(C)C)C3)c(C)[nH]1	7.6

SMILES	cytotoxicity at 10 µM [%]
Cc1ccc(-n2nc(C)c3c(C)cc(OCC(=O)NC(C)C)nc32)cc1	-3.61
Cc1ccc(C(=O)NC2CCN(C(C)C)C2)c(=O)[nH]1 (stereo unspecified)	5.26
CC(=O)N1CCc2c(nc(N(C)C)nc2NC(C)Cc2cccs2)C1 (stereo unspecified)	-42.9
COc1ccc(F)cc1CN1CCC(O)(CN2CCCCC2)C1 (stereo unspecified)	-12
Cc1n[nH]c(C)c1NC(=O)CN1CCN(c2nccs2)C(C)C1 (stereo unspecified)	-17.6
Cc1cc2c(=O)n3c(nc2s1)CCN(Cc1cncn1C)CC3	-14.2
COC1CC2(CCN(Cc3ccc4c(c3)OCO4)CC2)C1	3.07
Cc1nnc(C2Cc3ccccc3CN2Cc2c(C)noc2C)o1 (stereo unspecified)	-13.7
Cc1cccc(C)c1OCC(=O)N1CCOCC1c1ncon1 (stereo unspecified)	-17
O=S1(=O)CCC(S(=O)(=O)c2cccc(S(=O)(=O)N3CCCC3)c2)C1 (stereo unspecified)	3.45
Cn1cc(CNc2cnn(CC3CCCO3)c2)c(-c2ccncc2)n1 (stereo unspecified)	4.4
O=C(O)CN1CCC(F)(F)C2(CCN(c3ccccc3)C2)C1 (stereo unspecified)	10.7
CS(=O)(=O)c1cn[nH]c1C1CCCCN1C(=O)c1ccsc1 (stereo unspecified)	-18.6
CCCc1cc(N2CCC(NC3CCC(O)CC3)CC2)nc(C)n1 (stereo unspecified)	-4.35
N#Cc1ccccc1CN(CCO)Cc1ccsc1	18.4
CN(C)CCn1c(=O)oc2ccc(NC(=O)CC(C)(C)C)cc21	-2.28
Cc1cc(C)n(CC(C)NC(=O)c2cc(CN3CCC(O)CC3)on2)n1 (stereo unspecified)	0.873
COC(=O)c1cnc2c(c(C)nn2C)c1OC	0.822
CCc1noc(C(C)N2CCC(NC(=O)c3ccc(C)s3)CC2)n1 (stereo unspecified)	-9.9
OC1(Cn2ccc3ncccc32)CCN(Cc2cccs2)CC1	-9.65
CC(C)(CC(=O)Nc1cccc(Oc2ccccn2)c1)C(=O)O	-17.6
CCc1nc(C2CCCN2Cc2ncc(C)c(OC)c2C)no1 (stereo unspecified)	3.3
Cc1nc2c(cc1C(=O)O)CCN(Cc1ccsc1)CC2	9.62

SMILES	cytotoxicity at 10 µM [%]
Cc1csc(NC(=O)c2cccnc2N2CCOCC2)n1	-4.75
COc1ccc(OCCc2nnc(NC(C)=O)s2)cc1	0.0869
O=C(COc1ccc2c(c1)CCC2)NS(=O)(=O)c1cccnc1	-4.63
COc1ccc(CN(C)[C@@H]2CN(C(=O)c3ccnn3C)C[C@H]2O)cc1	-13.5
Cc1ccc(CCNC(=O)c2cccnc2)o1	-0.996
Cc1nc(CN2CCN(CCCc3ccccc3)CC2)no1	11.7
Cn1cnc2c1C(COCC1CC1)CN(C(=O)c1ccsc1)C2 (stereo unspecified)	4.73
CCc1nc(CN2CCCN(C(=O)c3cnc(C)cn3)CC2)cs1	-4.81
Cc1nccn1-c1ccc(NS(=O)(=O)c2cnn(C)c2)cn1	-6.38
Cc1cc(CN2C[C@@H]3COC[C@H](C(=O)N4CCCCO4)[C@@H]3C2)no1	-77.9
Cn1nc(-c2ccccc2)cc1[C@H]1CN2CC[C@H]1C[C@@H]2CNS(C)(=O)=O	1.82
CCc1nn(C)c(Cl)c1CN1C[C@H](NC(=O)CCO)[C@@H](C(C)C)C1	11.1
COc1ccc(F)cc1C(=O)N(C)[C@@H]1CC[C@@H](O)[C@@H]1O	7.81
Cc1c(C(=O)N2CCC(C(O)c3ccc(Cl)cc3)CC2)cnn1C (stereo unspecified)	-0.916
Cc1cccc(CN2CC3(CCN(C(N)=O)CC3)OCC2=O)n1	2.17
Cc1cnc(NC2CCN(CC(=O)Nc3ccccc3)CC2)nc1C	-5.47
COCC(=O)N[C@H]1C[C@@H](Cc2cc(CN3CCCCC3)on2)C1(C)C	-8.12
Cc1noc(C)c1C(=O)NCC(C)N1CCc2ccccc21 (stereo unspecified)	-17.2
O=C(c1cnn2c1OCCC2)N1CCN(C/C=C/c2ccccc2)CC1	9.28
Cc1ccc(NC(=O)N(CCO)Cc2ccsc2)cc1	3.58
Cc1cc(C(=O)N2CCN(c3ncc4c(n3)CCOC4)CC2)sc1C	0.794
CC(C)(C)C(=O)NCCC1CN(Cc2ccccc2F)CCO1 (stereo unspecified)	-2.05
CC(C)C(C(=O)N1CCN(Cc2cscn2)CC1)n1cncn1 (stereo unspecified)	7.89

SMILES	cytotoxicity at 10 µM [%]
O=C(C[S+]([O-])Cc1ccccc1F)N1CCc2sccc2C1 (stereo unspecified)	-8.02
COc1ncccc1NC(=O)C1CCN(S(C)(=O)=O)CC1	-5.74
O=C(Cc1ccccn1)N1CCCC(c2nccn2CC2CCC2)C1 (stereo unspecified)	-2.11
CC(C)(C)c1nnc(NCC(=O)N2CCc3sccc3C2)s1	5.62
CCC(CNC(=O)c1cccc(S(=O)(=O)NC)c1)N1CCCC1 (stereo unspecified)	-4.18
CN1CCC/C1=N\S(=O)(=O)c1ccc(NC(=O)c2ccc(Cl)cc2)cc1	-0.383
CCc1c(C(=O)N2CCCN(C(C)=O)CC2)cnn1C(C)(C)C	-3.93
CCc1nc(CN(C)C(=O)C2CCC(=O)N(CC3CCCCC3)C2)no1 (stereo unspecified)	4.46
CN1CCCc2c1nc1c(c2N)CCC1	10.2
O=S(=O)(NCC1(O)CCOc2ccccc21)c1cccs1 (stereo unspecified)	-16.8
CN(C)C(=O)CNC(=O)c1nc2c(s1)CCCN2Cc1ccccc1	8.13
COCCC1CN(c2nc(-c3ccccc3)nc3c2CCNC3)CCO1 (stereo unspecified)	-2.98
CN1CC(C(=O)NC(C)(C)CNC(=O)OC(C)(C)C)CC1=O (stereo unspecified)	-3.88
CN(Cc1ccc2c(c1)OCCO2)C(=O)NCCc1cnn(C)c1	-9.12
CC(C)C(C)(C#N)NC(=O)CN1CCC(c2ccnn2CCO)CC1 (stereo unspecified)	-4.95
CCN(CCNCc1cccc(C#N)c1)C1CC1	-11.3
CCC(C)(NCc1nnc(C(C)(C)C)o1)c1nccs1 (stereo unspecified)	19.2
Cc1cccc(S(=O)(=O)NCc2cccc(CS(C)(=O)=O)c2)c1	-18.4
Cc1cc(CNC(=O)CC2CN(C(=O)OC(C)(C)C)C2)ccc1F	4.21
Cc1nn(C)c(C)c1CNCc1ccnc(N2CCOCC2)c1	0.626
COCC1CN(C(=O)Cc2ccccn2)Cc2c1cnn2CC1CC1 (stereo unspecified)	-69.1
Cc1noc(C)c1-c1cncc(C2CCCN2Cc2nccs2)n1 (stereo unspecified)	-14.2
COCC1CC2(CCN(C(=O)c3cccc(C)c3)CC2)CO1 (stereo unspecified)	-5.15

SMILES	cytotoxicity at 10 µM [%]
CN1CCOC(CNC(=O)C2(c3cccc(Cl)c3)CC2)C1 (stereo unspecified)	-3.03
c1cnc(N2CCO[C@H]3CN(Cc4cc[nH]n4)C[C@H]32)cn1	9.07
COc1cccc(CN2CCCCCC2c2sccc2C)c1O (stereo unspecified)	7.18
O=C1C(NS(=O)(=O)c2ccc(F)cc2)CCN1Cc1ccccc1 (stereo unspecified)	-3.48
N#Cc1cc(NC(=O)c2cc[nH]n2)ccc1N1CCC(O)CC1	-0.758
CC(=O)N1CC2(CCN(C(=O)c3ccoc3)C2)C1	6.47
CN(C)C(=O)C1OC2(CCNCC2)c2ccccc21 (stereo unspecified)	0.37
COC(CNC(=O)c1cn(C)nn1)c1ccccc1C (stereo unspecified)	-14.5
CC(=O)N1CCN(C(=O)CCc2cc(Br)cs2)CC1	-9.74
CCc1nc2n(n1)CC(NCc1ncc(-c3ccccc3)o1)CC2 (stereo unspecified)	-3.91
O=C(c1csc(C2CC2)n1)N1CCCCC1Cn1cccn1 (stereo unspecified)	0.745
CC(=O)N1CCOC(Cc2cccc(C(F)(F)F)c2)C1 (stereo unspecified)	-6.64
COc1ccc2cccc(CC(=O)NCc3n[nH]c(=O)[nH]3)c2c1	-3.22
CCCc1nc(C(=O)N2CCn3nc(C(=O)OC)cc3C2)cs1	8.87
CCCNC(=O)NCc1nc(C)c(C)o1	5.19
CC(C)c1nc(-c2cc(C(=O)O)c3ccccn23)cs1	7.43
CC(C)Oc1ccc(C(=O)Cn2cnnc2[S+](C)[O-])cc1 (stereo unspecified)	-4.68
Cc1ccc(C(=O)N2CCCC(N(C)C(=O)OC(C)(C)C)C2)o1 (stereo unspecified)	-54
CN(C)c1cc2c(nn1)CCN(C(=O)c1cc3c(s1)CCOC3)C2	2.35
